# System: Escherichia coli
# Assay: Anti-bacterial activity was tested against Gram-negative EC-1 bacterium
# Type: functional
# In short: (§1)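 Standard microtitration MIC determination (µg/mL) against four representative Gram-negative and Gram-positive bacterial strains.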
row,MIC [µg/mL],Structure (SMILES)
1,0.2,CNCC1CCN(c2cc3c(cc2F)c(=O)c(C(=O)O)cn3-c2ccc(F)cc2F)C1 (stereo not drawn)
2,0.4,CC1CN(c2cc3c(cc2F)c(=O)c(C(=O)O)cn3C2CCC2)CC(C)N1 (stereo not drawn)
3,3.1,CCn1cc(C(=O)O)c(=O)c2cc(F)c(N3CCC(CNC)C3)cc21 (stereo not drawn)
4,0.4,CNCC1CCN(c2cc3c(cc2F)c(=O)c(C(=O)O)cn3C(C)(C)C)C1 (stereo not drawn)
5,3.1,CC(C)CN1CCN(c2cc3c(cc2F)c(=O)c(C(=O)O)cn3-c2ccc(F)cc2F)CC1
6,0.8,CC(C)N1CCN(c2cc3c(cc2F)c(=O)c(C(=O)O)cn3-c2ccc(F)cc2F)CC1
7,0.05,NC1CCN(c2cc3c(cc2F)c(=O)c(C(=O)O)cn3C2CC2)C1 (stereo not drawn)

row,Structure (SMILES),MIC [µg/mL]
1,CC(C)(C)n1cc(C(=O)O)c(=O)c2cc(F)c(N3CCNCC3)cc21,0.2

# System: Mycolicibacterium fortuitum
# Assay: Anti-bacterial activity tested against Mycobacterium fortuitum (ATCG 6841)
# Type: functional
row,MIC [µg/mL],Structure (SMILES)
1,0.13,CNCC1CCN(c2cc3c(cc2F)c(=O)c(C(=O)O)cn3-c2ccc(F)cc2F)C1 (stereo not drawn)
2,0.13,CC1CN(c2cc3c(cc2F)c(=O)c(C(=O)O)cn3C2CCC2)CC(C)N1 (stereo not drawn)
3,2,CCn1cc(C(=O)O)c(=O)c2cc(F)c(N3CCC(CNC)C3)cc21 (stereo not drawn)
4,0.13,CNCC1CCN(c2cc3c(cc2F)c(=O)c(C(=O)O)cn3C(C)(C)C)C1 (stereo not drawn)
5,2,CC(C)CN1CCN(c2cc3c(cc2F)c(=O)c(C(=O)O)cn3-c2ccc(F)cc2F)CC1
6,0.5,CC(C)N1CCN(c2cc3c(cc2F)c(=O)c(C(=O)O)cn3-c2ccc(F)cc2F)CC1
7,< 0.03,NC1CCN(c2cc3c(cc2F)c(=O)c(C(=O)O)cn3C2CC2)C1 (stereo not drawn)

row,Structure (SMILES),MIC [µg/mL]
1,CC(C)(C)n1cc(C(=O)O)c(=O)c2cc(F)c(N3CCNCC3)cc21,< 0.03

# System: Mycolicibacterium smegmatis
# Assay: Anti-bacterial activity tested against Mycobacterium smegmatis (ATCG 19420)
# Type: functional
row,MIC [µg/mL],Structure (SMILES)
1,0.25,CNCC1CCN(c2cc3c(cc2F)c(=O)c(C(=O)O)cn3-c2ccc(F)cc2F)C1 (stereo not drawn)
2,0.5,CC1CN(c2cc3c(cc2F)c(=O)c(C(=O)O)cn3C2CCC2)CC(C)N1 (stereo not drawn)
3,8,CCn1cc(C(=O)O)c(=O)c2cc(F)c(N3CCC(CNC)C3)cc21 (stereo not drawn)
4,0.25,CNCC1CCN(c2cc3c(cc2F)c(=O)c(C(=O)O)cn3C(C)(C)C)C1 (stereo not drawn)
5,4,CC(C)CN1CCN(c2cc3c(cc2F)c(=O)c(C(=O)O)cn3-c2ccc(F)cc2F)CC1
6,1,CC(C)N1CCN(c2cc3c(cc2F)c(=O)c(C(=O)O)cn3-c2ccc(F)cc2F)CC1
7,0.25,NC1CCN(c2cc3c(cc2F)c(=O)c(C(=O)O)cn3C2CC2)C1 (stereo not drawn)

row,Structure (SMILES),MIC [µg/mL]
1,CC(C)(C)n1cc(C(=O)O)c(=O)c2cc(F)c(N3CCNCC3)cc21,0.13

# System: Pseudomonas aeruginosa
# Assay: Anti-bacterial activity tested against Gram-negative PA-7 bacterium
# Type: functional
# In short: as §1
row,MIC [µg/mL],Structure (SMILES)
1,0.8,CNCC1CCN(c2cc3c(cc2F)c(=O)c(C(=O)O)cn3-c2ccc(F)cc2F)C1 (stereo not drawn)
2,3.1,CC1CN(c2cc3c(cc2F)c(=O)c(C(=O)O)cn3C2CCC2)CC(C)N1 (stereo not drawn)
3,> 3.1,CCn1cc(C(=O)O)c(=O)c2cc(F)c(N3CCC(CNC)C3)cc21 (stereo not drawn)
4,1.6,CNCC1CCN(c2cc3c(cc2F)c(=O)c(C(=O)O)cn3C(C)(C)C)C1 (stereo not drawn)
5,> 3.1,CC(C)CN1CCN(c2cc3c(cc2F)c(=O)c(C(=O)O)cn3-c2ccc(F)cc2F)CC1
6,3.1,CC(C)N1CCN(c2cc3c(cc2F)c(=O)c(C(=O)O)cn3-c2ccc(F)cc2F)CC1
7,0.2,NC1CCN(c2cc3c(cc2F)c(=O)c(C(=O)O)cn3C2CC2)C1 (stereo not drawn)

row,Structure (SMILES),MIC [µg/mL]
1,CC(C)(C)n1cc(C(=O)O)c(=O)c2cc(F)c(N3CCNCC3)cc21,0.4

# System: Staphylococcus aureus
# Assay: Anti-bacterial activity was tested against Gram-positive SA-13 bacterium
# Type: functional
# In short: as §1
row,MIC [µg/mL],Structure (SMILES)
1,0.1,CNCC1CCN(c2cc3c(cc2F)c(=O)c(C(=O)O)cn3-c2ccc(F)cc2F)C1 (stereo not drawn)
2,3.1,CC1CN(c2cc3c(cc2F)c(=O)c(C(=O)O)cn3C2CCC2)CC(C)N1 (stereo not drawn)
3,1.6,CCn1cc(C(=O)O)c(=O)c2cc(F)c(N3CCC(CNC)C3)cc21 (stereo not drawn)
4,0.2,CNCC1CCN(c2cc3c(cc2F)c(=O)c(C(=O)O)cn3C(C)(C)C)C1 (stereo not drawn)
5,0.8,CC(C)CN1CCN(c2cc3c(cc2F)c(=O)c(C(=O)O)cn3-c2ccc(F)cc2F)CC1
6,0.4,CC(C)N1CCN(c2cc3c(cc2F)c(=O)c(C(=O)O)cn3-c2ccc(F)cc2F)CC1
7,0.4,NC1CCN(c2cc3c(cc2F)c(=O)c(C(=O)O)cn3C2CC2)C1 (stereo not drawn)

row,Structure (SMILES),MIC [µg/mL]
1,CC(C)(C)n1cc(C(=O)O)c(=O)c2cc(F)c(N3CCNCC3)cc21,0.8

# System: Streptococcus pyogenes
# Assay: Anti-bacterial activity tested against Gram-positive SP1-1 bacterium
# Type: functional
# In short: as §1
row,MIC [µg/mL],Structure (SMILES)
1,0.1,CNCC1CCN(c2cc3c(cc2F)c(=O)c(C(=O)O)cn3-c2ccc(F)cc2F)C1 (stereo not drawn)
2,> 3.1,CC1CN(c2cc3c(cc2F)c(=O)c(C(=O)O)cn3C2CCC2)CC(C)N1 (stereo not drawn)
3,0.4,CCn1cc(C(=O)O)c(=O)c2cc(F)c(N3CCC(CNC)C3)cc21 (stereo not drawn)
4,0.2,CNCC1CCN(c2cc3c(cc2F)c(=O)c(C(=O)O)cn3C(C)(C)C)C1 (stereo not drawn)
5,> 3.1,CC(C)CN1CCN(c2cc3c(cc2F)c(=O)c(C(=O)O)cn3-c2ccc(F)cc2F)CC1
6,3.1,CC(C)N1CCN(c2cc3c(cc2F)c(=O)c(C(=O)O)cn3-c2ccc(F)cc2F)CC1
7,0.8,NC1CCN(c2cc3c(cc2F)c(=O)c(C(=O)O)cn3C2CC2)C1 (stereo not drawn)

row,Structure (SMILES),MIC [µg/mL]
1,CC(C)(C)n1cc(C(=O)O)c(=O)c2cc(F)c(N3CCNCC3)cc21,1.6

# From ChEMBL document CHEMBL1129477, “Structure-activity relationships of the quinolone antibacterials against mycobacteria: effect of structural changes at N-1 and C-7” (J Med Chem, 1996)
